Experimental data: ChEMBL document CHEMBL4038284, “Synthesis of novel quinoline-based 4,5-dihydro-1H-pyrazoles as potential anticancer, antifungal, antibacterial and antiprotozoal agents” (Eur J Med Chem, 2017)
≈ marks a conversion by molar mass, not a printed value.

Columns and labels:
Cryptococcus neoformans [1] = assay: Growth inhibition of Cryptococcus neoformans ATCC 32264 at 15.62 ug/ml incubated for 48 hrs under dark condition by broth microdilution method relative to control; format: functional; conditions: ATCC 32264, 48 h, read-out: GI
Procedure, shortened: (§1)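 CLSI M27-A3 broth microdilution in RPMI-1640, DMSO ≤1%. Inoculum 1-5 × 10^3 CFU/mL. Incubated 48 h at 30 °C, dark. % inhibition = 100 − (OD405 test − sterility control)/(OD405 growth control − sterility control), with growth and sterility control wells. Triplicate.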

Staphylococcus aureus [2] = assay: Antibacterial activity against methicillin-sensitive Staphylococcus aureus ATCC 25923 after 24 hrs by resazurin dye based microdilution assay; format: functional; conditions: ATCC 25923, 24 h
Procedure, shortened: (§2)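 MIC taken as the lowest concentration giving visible inhibition and/or by resazurin (1 mg/mL). Gentamicin was the control. Run in duplicate, repeated at least three times.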

Pseudomonas aeruginosa = assay: Antibacterial activity against Pseudomonas aeruginosa ATCC 27853 after 24 hrs by resazurin dye based microdilution assay; format: functional; conditions: ATCC 27853, 24 h; procedure, shortened: as §2
Cryptococcus neoformans [3] = assay: Growth inhibition of Cryptococcus neoformans ATCC 32264 at 250 ug/ml incubated for 48 hrs under dark condition by broth microdilution method relative to control; format: functional; conditions: ATCC 32264, 48 h, read-out: GI; procedure, shortened: as §1
Candida albicans [4] = assay: Growth inhibition of Candida albicans ATCC 10231 at 3.4 ug/ml incubated for 48 hrs under dark condition by broth microdilution method relative to control; format: functional; conditions: ATCC 10231, 48 h, read-out: GI
Candida albicans [5] = assay: Antifungal activity against Candida albicans ATCC 10231 incubated for 48 hrs under dark condition by broth microdilution method; format: functional; conditions: ATCC 10231, 48 h
Procedure, shortened: (§3)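 CLSI M27-A3 broth microdilution in RPMI-1640, DMSO ≤1%, compounds at 250-0.98 µg/mL final. Inoculum 1-5 × 10^3 CFU/mL. Incubated 48 h at 30 °C in a moist dark chamber, read at OD405. MIC80 and MIC50 taken from % inhibition dose-response curves (mean ± SEM, triplicate). Amphotericin B was the positive control.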

Candida albicans [6] = assay: Growth inhibition of Candida albicans ATCC 10231 at 31.25 ug/ml incubated for 48 hrs under dark condition by broth microdilution method relative to control; format: functional; conditions: ATCC 10231, 48 h, read-out: GI; procedure, shortened: as §1
Neisseria gonorrhoeae = assay: Antibacterial activity against beta lactamase positive Neisseria gonorrhoeae ATCC 31426 by oxidase test; format: functional
Procedure, shortened: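 Agar dilution MIC on GC agar with 1% isovitalex containing increasing compound concentrations. Plates inoculated with about 1×10^4 CFU (5 µL). MIC is the lowest concentration that inhibited growth, with growth confirmed by oxidase test. Run in duplicate, repeated at least three times.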

Klebsiella pneumoniae [7] = assay: Antibacterial activity against ESBL positive Klebsiella pneumoniae ATCC 700603 after 24 hrs by resazurin dye based microdilution assay; format: functional; conditions: Klebsiella pneumoniae, 700603, 24 h; procedure, shortened: as §2
Klebsiella pneumoniae [8] = assay: Antibacterial activity against carbapenemase positive Klebsiella pneumoniae BAA 1705 after 24 hrs by resazurin dye based microdilution assay; format: functional; conditions: BAA 1705, 24 h; procedure, shortened: as §2
Candida albicans [9] = assay: Growth inhibition of Candida albicans ATCC 10231 at 7.8 ug/ml incubated for 48 hrs under dark condition by broth microdilution method relative to control; format: functional; conditions: ATCC 10231, 48 h, read-out: GI; procedure, shortened: as §1
Leishmania panamensis = assay: Antileshmanial activity against EpiR/GFP fused Leishmania panamensis MHOM/CO/87/UA140 intracellular amastigotes infected in human […] cells after 72 hrs by flow cytometric method; format: functional, cell-based; conditions: MHOM/CO/87/UA140, 72 h
Procedure, shortened: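 PMA-treated U-937 cells (3 × 10^5 cells/mL) infected with stationary-phase GFP L. panamensis promastigotes (15:1), 3 h at 34 °C, then washed. After 24 h, compounds added at 50, 12.5, 3.125 and 0.78 µg/mL for 72 h at 37 °C. EC50 by Probit; triplicate, two experiments.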

Candida albicans [10] = assay: Growth inhibition of Candida albicans ATCC 10231 at 62.5 ug/ml incubated for 48 hrs under dark condition by broth microdilution method relative to control; format: functional; conditions: ATCC 10231, 48 h, read-out: GI; procedure, shortened: as §1
Cryptococcus neoformans [11] = assay: Growth inhibition of Cryptococcus neoformans ATCC 32264 at 7.8 ug/ml incubated for 48 hrs under dark condition by broth microdilution method relative to control; format: functional; conditions: ATCC 32264, 48 h, read-out: GI; procedure, shortened: as §1
U-937 = assay: Cytotoxicity against human U937 cells after 72 hrs by MTT assay; format: cell-based; conditions: u-937, 72 h
Procedure, shortened: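 Exponentially growing U-937 at 1 × 10^5 cells/mL in RPMI-1640 with 10% FBS were exposed to 200, 50, 12.5 and 3.125 µg/mL for 72 h at 37 °C, 5% CO2. MTT for 3 h, stopped with isopropanol/SDS, formazan read at 570 nm, blank-corrected. LC50 by Probit from % viability against untreated cells. Triplicate, at least two independent experiments.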

Cryptococcus neoformans [12] = assay: Growth inhibition of Cryptococcus neoformans ATCC 32264 at 31.25 ug/ml incubated for 48 hrs under dark condition by broth microdilution method relative to control; format: functional; conditions: ATCC 32264, 48 h, read-out: GI; procedure, shortened: as §1
Candida albicans [13] = assay: Growth inhibition of Candida albicans ATCC 10231 at 250 ug/ml incubated for 48 hrs under dark condition by broth microdilution method relative to control; format: functional; conditions: ATCC 10231, 48 h, read-out: GI; procedure, shortened: as §1
Staphylococcus aureus [14] = assay: Antibacterial activity against vancomycin-intermediate Staphylococcus aureus after 24 hrs by resazurin dye based microdilution assay; format: functional; procedure, shortened: as §2
Cryptococcus neoformans [15] = assay: Antifungal activity against Cryptococcus neoformans ATCC 32264 incubated for 48 hrs under dark condition by broth microdilution method; format: functional; conditions: ATCC 32264, 48 h; procedure, shortened: as §3
Cryptococcus neoformans [16] = assay: Growth inhibition of Cryptococcus neoformans ATCC 32264 at 62.5 ug/ml incubated for 48 hrs under dark condition by broth microdilution method relative to control; format: functional; conditions: ATCC 32264, 48 h, read-out: GI; procedure, shortened: as §1
Escherichia coli = assay: Antibacterial activity against Escherichia coli ATCC 25922 after 24 hrs by resazurin dye based microdilution assay; format: functional; conditions: ATCC 25922, 24 h; procedure, shortened: as §2
Trypanosoma cruzi = assay: Antitrypanosomal activity against Trypanosoma cruzi Tulahuen intracellular amastigote harboring LacZ infected in human U937 cells after 72 hrs by CPRG/Nonidet reagent based spectrophotometric method; format: functional, cell-based; conditions: U-937, 72 h
Procedure, shortened: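 U-937 cells at 2.5 × 10^5 cells/mL in RPMI-1640 with 10% serum and 0.1 µg/mL PMA were infected with β-galactosidase-transfected Tulahuen epimastigotes at 5 parasites per cell. Infected cells were exposed to 50, 12.5, 3.125 and 0.78 µg/mL for 72 h. CPRG (100 uM) and 0.1% Nonidet P-40 were added for 3 h, read at 570 nm. EC50 by Probit. Triplicate, at least two experiments; benznidazole as reference.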

Cryptococcus neoformans [17] = assay: Growth inhibition of Cryptococcus neoformans ATCC 32264 at 125 ug/ml incubated for 48 hrs under dark condition by broth microdilution method relative to control; format: functional; conditions: ATCC 32264, 48 h, read-out: GI; procedure, shortened: as §1
Staphylococcus aureus [18] = assay: Antibacterial activity against methicillin-resistant Staphylococcus aureus ATCC 43300 after 24 hrs by resazurin dye based microdilution assay; format: functional; conditions: ATCC 43300, 24 h
Procedure, shortened: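 Broth microdilution in Mueller Hinton broth, inoculum 5 × 10^5 – 8 × 10^5. Compound stocks diluted in MHB with 5% DMSO and 0.1% Tween 80. Incubation 24 h at 35-37 °C. MIC is the lowest concentration with visible growth inhibition and/or by resazurin (1 mg/mL) read-out. Gentamicin as control. Run in duplicate, replicated at least three times.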

Candida albicans [19] = assay: Growth inhibition of Candida albicans ATCC 10231 at 15.62 ug/ml incubated for 48 hrs under dark condition by broth microdilution method relative to control; format: functional; conditions: ATCC 10231, 48 h, read-out: GI; procedure, shortened: as §1
Cryptococcus neoformans [20] = assay: Growth inhibition of Cryptococcus neoformans ATCC 32264 at 3.4 ug/ml incubated for 48 hrs under dark condition by broth microdilution method relative to control; format: functional; conditions: ATCC 32264, 48 h, read-out: GI
Plasmodium falciparum = assay: Antiplasmodial activity against chloroquine-sensitive Plasmodium falciparum 3D7 assessed as reduction in parasitic LDH activity after 48 hrs by Malstat reagent based […] method; format: functional; conditions: 3D7, 48 h
Procedure, shortened: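 Unsynchronized P. falciparum 3D7 at 0.5% parasitemia and 1% hematocrit in RPMI with 3% Albumax II. Exposed to 100, 25, 6.25 and 1.56 µg/mL for 48 h at 37 °C under 90% N2/5% CO2/5% O2. After three freeze-thaw cycles, LDH measured with Malstat and NBT/PES, 1 h in the dark, read at 650 nm. IC50 by Probit; triplicate, ≥2 experiments.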

Candida albicans [21] = assay: Growth inhibition of Candida albicans ATCC 10231 at 125 ug/ml incubated for 48 hrs under dark condition by broth microdilution method relative to control; format: functional; conditions: ATCC 10231, 48 h, read-out: GI; procedure, shortened: as §1

Compound	inhibition of growth at 15.62 µg/mL (Cryptococcus neoformans [1])	MIC (Staphylococcus aureus [2])	MIC (Pseudomonas aeruginosa)	inhibition of growth at 250 µg/mL (Cryptococcus neoformans [3])	inhibition of growth at 3.4 µg/mL (Candida albicans [4])	MIC50 (Candida albicans [5])	MIC80 (Candida albicans [5])	inhibition of growth at 31.25 µg/mL (Candida albicans [6])	MIC (Neisseria gonorrhoeae)	MIC (Klebsiella pneumoniae [7])	MIC (Klebsiella pneumoniae [8])	inhibition of growth at 7.8 µg/mL (Candida albicans [9])	EC50 (Leishmania panamensis)	inhibition of growth at 62.5 µg/mL (Candida albicans [10])	inhibition of growth at 7.8 µg/mL (Cryptococcus neoformans [11])	LC50 (U-937)	inhibition of growth at 31.25 µg/mL (Cryptococcus neoformans [12])	inhibition of growth at 250 µg/mL (Candida albicans [13])	MIC (Staphylococcus aureus [14])	MIC50 (Cryptococcus neoformans [15])	other results
Clc1ccc(N2N=C(c3ccc(Br)cc3)CC2c2cccc(Nc3ccnc4cc(Cl)ccc34)c2)cc1 (stereo not given)	0.14%	> 1000 µg/mL	> 1000 µg/mL	27.5%	3.47%	≥ 250 µg/mL	≥ 250 µg/mL	7.39%	> 1000 µg/mL	> 1000 µg/mL	> 1000 µg/mL	6.28%	16 µg/mL (≈ 27.2 µM)	13.7%	0%	35.7 µg/mL (≈ 60.7 µM)	17%	39.6%	> 1000 µg/mL	≥ 250 µg/mL	MIC80 (Cryptococcus neoformans [15]): ≥ 250 µg/mL; inhibition of growth at 62.5 µg/mL (Cryptococcus neoformans [16]): 17.8%; MIC (Escherichia coli): > 1000 µg/mL; EC50 (Trypanosoma cruzi): 29.5 µg/mL (≈ 50.1 µM); inhibition of growth at 125 µg/mL (Cryptococcus neoformans [17]): 23%; MIC (Staphylococcus aureus [18]): > 1000 µg/mL; inhibition of growth at 15.62 µg/mL (Candida albicans [19]): 6.77%; inhibition of growth at 3.4 µg/mL (Cryptococcus neoformans [20]): 0%; EC50 (Plasmodium falciparum): 10.3 µg/mL (≈ 17.4 µM); inhibition of growth at 125 µg/mL (Candida albicans [21]): 23.4%
O=C(/C=C/c1cccc(Nc2ccnc3cc(Cl)ccc23)c1)c1ccc(Cl)cc1	89%	> 1000 µg/mL	> 1000 µg/mL	100%	15.3%	62.5 µg/mL (≈ 149 µM)	≥ 250 µg/mL	41.8%	> 1000 µg/mL	> 1000 µg/mL	> 1000 µg/mL	29%	0.79 µg/mL (≈ 1.88 µM)	50.3%	82%	0.7 µg/mL (≈ 1.67 µM)	100%	78.4%	> 1000 µg/mL	7.8 µg/mL (≈ 18.6 µM)	MIC80 (Cryptococcus neoformans [15]): 7.8 µg/mL (≈ 18.6 µM); inhibition of growth at 62.5 µg/mL (Cryptococcus neoformans [16]): 100%; MIC (Escherichia coli): > 1000 µg/mL; EC50 (Trypanosoma cruzi): 0.72 µg/mL (≈ 1.72 µM); inhibition of growth at 125 µg/mL (Cryptococcus neoformans [17]): 100%; MIC (Staphylococcus aureus [18]): > 1000 µg/mL; inhibition of growth at 15.62 µg/mL (Candida albicans [19]): 39.4%; inhibition of growth at 3.4 µg/mL (Cryptococcus neoformans [20]): 49.8%; EC50 (Plasmodium falciparum): 209 µg/mL (≈ 497 µM); inhibition of growth at 125 µg/mL (Candida albicans [21]): 68.2%
COc1cc(C2=NN(C=O)C(c3cccc(Nc4ccnc5cc(Cl)ccc45)c3)C2)cc(OC)c1OC (stereo not given)	0%	> 1000 µg/mL	> 1000 µg/mL	0%	5.34%	≥ 250 µg/mL	≥ 250 µg/mL	19.7%	> 1000 µg/mL	> 1000 µg/mL	> 1000 µg/mL	5.72%	6.79 µg/mL (≈ 13.1 µM)	23.7%	0%	17.4 µg/mL (≈ 33.7 µM)	0%	43.9%	> 1000 µg/mL	≥ 250 µg/mL	MIC80 (Cryptococcus neoformans [15]): ≥ 250 µg/mL; inhibition of growth at 62.5 µg/mL (Cryptococcus neoformans [16]): 0%; MIC (Escherichia coli): > 1000 µg/mL; EC50 (Trypanosoma cruzi): 7.22 µg/mL (≈ 14 µM); inhibition of growth at 125 µg/mL (Cryptococcus neoformans [17]): 0%; MIC (Staphylococcus aureus [18]): > 1000 µg/mL; inhibition of growth at 15.62 µg/mL (Candida albicans [19]): 19.6%; inhibition of growth at 3.4 µg/mL (Cryptococcus neoformans [20]): 0%; EC50 (Plasmodium falciparum): 24.3 µg/mL (≈ 47 µM); inhibition of growth at 125 µg/mL (Candida albicans [21]): 26.7%
